# How the values were obtained:
# [1] = PCI patients; bolus of 1.0 mg/kg followed by infusion of 2.5 mg/kg/h; cited from earlier work
# [2] = Quantification of bivalirudin concentration in plasma of PCI patients; assay type: in vivo; settings: both, human, iv, Residual plasma drug levels two hours after discontinuation of infusion, 2 h POST, LC/MS/MS
# Method in brief: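 Test compound given to 22 PCI patients as an IV bolus followed by continuous infusion. Plasma sampled at baseline, about 5 min post-bolus, 30 min into infusion (or at PCI end if earlier), and 5 min, 15 min and 2 h after infusion stopped. Levels measured by LC/MS/MS with a […] detection threshold. Data given as mean ± SD.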
structure (smiles),measurement,setting,value
CC[C@H](C)[C@H](NC(=O)[C@H](CCC(=O)O)NC(=O)[C@H](CCC(=O)O)NC(=O)[C@H](Cc1ccccc1)NC(=O)[C@H](CC(=O)O)NC(=O)CNC(=O)[C@H](CC(N)=O)NC(=O)CNC(=O)CNC(=O)CNC(=O)CNC(=O)[C@@H]1CCCN1C(=O)[C@H](CCCNC(=N)N)NC(=O)[C@@H]1CCCN1C(=O)[C@H](N)Cc1ccccc1)C(=O)N1CCC[C@H]1C(=O)N[C@@H](CCC(=O)O)C(=O)N[C@@H](CCC(=O)O)C(=O)N[C@@H](Cc1ccc(O)cc1)C(=O)N[C@@H](CC(C)C)C(=O)O [bivalirudin],"Mean steady-state bivalirudin plasma levels, original dosage",[1],5.6 µM
same,"Terminal half-life, original dosage",[1],25 min
same,level at time molar,[2],200 nM

# Source: publication PMC3086141 (Circulation. Cardiovascular interventions, 2011)
